Each block holds one molecule with its values, some of them ahead of it. Non-standard residues stand in square brackets, D forms with d. No end group written: not given here. Lys(Me3) = C[N+](C)(C)CCCC[C@H](N)C(=O)O; pT = C[C@@H](OP(=O)(O)O)[C@H](N)C(=O)O
Key:
[1] = molecular target: ING1 PHD finger (UniProt Q9UK53); assay: biotin-peptide pull-down of GST-reader, anti-GST blot; details: reference: H3K4me3 peptide; sites T3
[2] = molecular target: BPTF PHD finger (UniProt Q12830); assay: as above; details: reference: H3K4me3 peptide; sites T3
[3] = molecular target: Rag2 PHD finger (UniProt P21784); assay: as above; details: reference: H3K4me3 peptide
[4] = molecular target: KDM4A double Tudor domain (DTD) (UniProt O75164); assay: as above; details: reference: H3K4me3 peptide; sites T3
[5] = molecular target: Taf3 PHD finger (UniProt Q5HZG4); assay: as above; details: reference: H3K4me3 peptide; sites T3
[6] = molecular target: PHF8 PHD finger (UniProt Q9UPP1); assay: as above; details: reference: H3K4me3 peptide; sites T3
[7] = molecular target: DIDO PHD finger (UniProt Q9BTC0); assay: as above; details: reference: H3K4me3 peptide; sites T3
[8] = molecular target: ING1 PHD finger (UniProt Q9UK53); assay: histone peptide microarray; details: reference: H3K4me3 peptide
[9] = molecular target: BPTF PHD finger (UniProt Q12830); assay: histone peptide microarray; details: reference: H3K4me3 peptide
[10] = molecular target: Rag2 PHD finger (UniProt P21784); assay: histone peptide microarray; details: reference: H3K4me3 peptide
[11] = molecular target: Taf3 PHD finger (UniProt Q5HZG4); assay: histone peptide microarray; details: reference: H3K4me3 peptide
[12] = molecular target: PHF8 PHD finger (UniProt Q9UPP1); assay: histone peptide microarray; details: reference: H3K4me3 peptide
[13] = molecular target: DIDO PHD finger (UniProt Q9BTC0); assay: histone peptide microarray; details: reference: H3K4me3 peptide
[14] = molecular target: DIDO PHD finger (aa 260–325) (UniProt Q9BTC0); assay: other fluorescence titration
Chain of DIDO PHD finger (aa 260–325) (Q9BTC0 260-325): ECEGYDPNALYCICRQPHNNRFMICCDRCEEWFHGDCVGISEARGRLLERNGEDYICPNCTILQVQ

[15] = molecular target: ING1 PHD finger (UniProt Q9UK53); assay: in vitro peptide binding, probably NMR titration; details: reference: H3K4me3 peptide (reference implied); sites T3,T6
[16] = tested on: RPE-1 cells; assay: Confocal fluorescence microscopy of Haspin inhibitor-treated RPE-1 cells; type: cell-based; details: 24 h
How it was run: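 RPE-1 cells were grown on glass coverslips in DMEM/F12 with 10% FCS to 70% confluence. They were treated 24 h with the Haspin inhibitor from a 500 μM DMSO stock; controls got solvent only. Cells were fixed in 4% formaldehyde, permeabilized in 0.5% Triton X-100, and immunostained for DIDO, ING1 and H3K4me3, with DAPI counterstain. Single confocal layers were imaged with sequential excitation.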

[17] = molecular target: T1, ING1 PHD finger (Homo sapiens, UniProt Q9UK53); assay: 1H,15N HSQC NMR titration; type: binding; details: 298K, peptide aa 1–12 of H3
T1 sequence (Q9UK53 200-279 isoform Q9UK53-2): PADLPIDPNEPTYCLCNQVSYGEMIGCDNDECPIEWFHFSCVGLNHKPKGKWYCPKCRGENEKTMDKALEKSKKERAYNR

[18] = molecular target: T2, PHF8 PHD finger (aa 37–106) (UniProt Q9UPP1 37-106, uniformly 15N-labelled for NMR); assay: other fluorescence titration
T2 sequence (looked up): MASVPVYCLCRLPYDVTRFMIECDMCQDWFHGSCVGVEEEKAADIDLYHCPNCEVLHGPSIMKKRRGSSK

binding against the reference [1]: weaker
binding against the reference [2]: weaker
binding against the reference ([3]; sites T3): weaker
binding against the reference [4]: weaker
binding against the reference [5]: weaker
binding against the reference [6]: weaker
binding against the reference [7]: weaker
binding against the reference ([8]; sites T3): weaker
binding against the reference ([9]; sites T3): weaker
binding against the reference ([10]; sites T3): weaker
binding against the reference ([11]; sites T3): weaker
binding against the reference ([12]; sites T3): weaker
binding against the reference ([13]; sites T3): weaker
Molecule: histone H3 1-20 (from UniProt P68431) H3T3phK4me3 peptide

Kd [14]: 5.5 µM
Molecule: H3K4me3T6ph peptide (aa 1–12 of histone H3) (from UniProt P68431 2-13)

Kd [14]: 1.1 µM
Molecule: H3K4me3 peptide (aa 1–12 of H3) (from UniProt P68431 2-13)

binding against the reference [15]: weaker
Molecule: histone H3 (from UniProt P68431) H3T3phK4me3T6ph peptide

Molecule: CCCNc1ccc2ncc(-c3ccc4[nH]ncc4c3)n2n1 [CHR6494]
DIDO and ING1 attachment to chromatin ([16]; 1 μM): only a portion of these proteins remained attached to chromatin
H3T3ph level in prophase ([16]; 1 μM): pronounced reduction of H3T3ph in prophase
DIDO and ING1 localization on chromatin ([16]; 2 μM): co-localization of DIDO and ING1 on poorly condensed H3K4me-positive chromatin
completion of mitosis ([16]; 2 μM): unable to complete mitosis

binding against the reference ([3]; sites T6): weaker
binding against the reference ([8]; sites T6): weaker
binding against the reference ([9]; sites T6): weaker
binding against the reference ([10]; sites T6): weaker
binding against the reference ([11]; sites T6): weaker
binding against the reference ([12]; sites T6): weaker
binding against the reference ([13]; sites T6): weaker
Molecule: histone H3 1-20 (from UniProt P68431) H3K4me3T6ph peptide

CSPs / binding to ING1 PHD finger [17]: markedly reduced
Molecule: H3T3phK4me3T6ph: triple PTM-containing peptide

fold reduction of binding against H3K4me3 [18]: 2 fold
Molecule: ART[Lys(Me3)]Q[pT]ARKSTG (peptide, UniProt P68431 2-13, looked up) [H3K4me3T6ph peptide (aa 1–12 of histone H3)]

Kd [18]: 2.5 µM
Molecule: ART[Lys(Me3)]QTARKSTG (peptide, UniProt P68431 2-13, looked up) [H3K4me3 peptide (aa 1–12 of H3)]

Source: paper PMC5291243 (Nucleic Acids Research, 2016)
